The text below walks through data of ChEMBL document CHEMBL4321819, “Simple Structural Modifications Converting a Bona fide MDM2 PROTAC Degrader into a Molecular Glue Molecule: A Cautionary Tale in the Design of PROTAC Degraders” (J Med Chem, 2019).

Assay [1] addresses T1, Eukaryotic peptide chain release factor GTP-binding subunit ERF3A (Homo sapiens, UniProt P15170). Nature of the assay: Induction of GSPT1 degradation in human RS4:11 cells at 0.1 uM pretreated with proteasome inhibitor PR-171 followed by compound treatment after 2 hrs by Western blot analysis. In general terms: Immunoblotting shows a protein as a band on a membrane.
Another assay relates to MV4-11. Nature of the assay: Antiproliferative activity against human MV4-11 cells expressing wild type p53 assessed as cell growth inhibition after 4 days by WST-8 assay. Format: functional, cell-based. Conditions: MV4-11, 96 h. The procedure, abridged:
(§1)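 Leukemia cells seeded at 10000–20000 cells/well, breast cancer lines at 5000–10000 cells/well. Serially diluted compound added, then 4 days at 37 °C, 5% CO2. Growth read with WST-8 reagent after at least 1 h, absorbance at 450 nm. RS4;11, MOLM-13 and breast lines were grown in RPMI 1640; MV-4-11 and HL-60 in IMDM; all with 10% FBS. Mean ± SE, at least three independent experiments.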
(In general: Formazan colour is commonly taken as a measure of viable cells.)

In assay [2] the target is T1, Eukaryotic peptide chain release factor GTP-binding subunit ERF3A. Nature of the assay: Induction of GSPT1 degradation in human MDA-MB-468 cells transfected with CRBN siRNA LQ-021086-10-0002 assessed as decrease in GSPT1 protein level at 0.1 uM after 2 to 24 hrs by Western blot analysis. Format: cell-based. Summed up:
(§2)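 MDA-MB-231 or MDA-MB-468 cells transfected 2 days with CRBN siRNA (Lipofectamine RNAiMAX; non-targeting siRNA as control), then exposed to 0.1 μM for 2 h or 24 h. Cell culture was RPMI 1640 with 10% FBS at 37 °C, 5% CO2. GSPT1 and cereblon protein were probed by Western blot.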

Assay [3] concerns the target T2, Protein cereblon/Eukaryotic peptide chain release factor GTP-binding subunit ERF3A/DNA damage-binding protein 1/Cullin-4A (Homo sapiens) (UniProt Q96SW2+Q16531+Q13619+P15170). Nature of the assay: Protac activity at GSPT1/CUL4/DDB1/CRBN in human RS4:11 cells expressing wild type p53 assessed as decrease in GSPT1 protein level measured upto 24 hrs by Western blot analysis. Format: cell-based. Summed up: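 RS4;11 (wild-type p53) or RS4;11/IRMI-2 (MDM2 inhibitor-resistant derivative, mutant p53) cells kept in RPMI 1640 with 10% FBS at 37 °C, 5% CO₂. 2×10^6 cells/well treated at the indicated concentrations and times, then lysed in ice-cold lysis buffer with protease inhibitor. GSPT1 detected by Western blot with a specific antibody.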

In assay [4] the target is T2, Protein cereblon/Eukaryotic peptide chain release factor GTP-binding subunit ERF3A/DNA damage-binding protein 1/Cullin-4A (Homo sapiens). Nature of the assay: Protac activity at GSPT1/CUL4/DDB1/CRBN in human RS4:11 cells expressing wild type p53 assessed as decrease in GSPT1 protein level by measuring fold change of protein level before and after treatment at 0.1 uM measured after 3 hrs relative to control.

Assay [5] addresses T1, Eukaryotic peptide chain release factor GTP-binding subunit ERF3A. In words: Induction of GSPT1 degradation in human MDA-MB-468 cells transfected with CRBN siRNA LQ-021086-11-0002 assessed as decrease in GSPT1 protein level at 0.1 uM after 2 to 24 hrs by Western blot analysis. Format: cell-based. The procedure, abridged: as §2
The target of assay [6] is T2, Protein cereblon/Eukaryotic peptide chain release factor GTP-binding subunit ERF3A/DNA damage-binding protein 1/Cullin-4A (Homo sapiens). Nature of the assay: Protac activity at GSPT1/CUL4/DDB1/CRBN in human RS4:11/IRMI-2 cells harboring p53 hotspot mutation Y236H/R249G assessed as decrease in GSPT1 protein level by measuring fold change of protein level before and after treatment at 0.1 uM measured after 3 hrs relative to control.

A further assay relates to RS4-11. In words: Antiproliferative activity against human RS4:11 cells expressing wild type p53 assessed as MDM2-independent cell growth inhibition after 4 days by WST-8 assay. Conditions: RS4-11, 96 h. The format is functional, cell-based. Summed up: as §1
The target of assay [7] is Protein cereblon/Eukaryotic peptide chain release factor GTP-binding subunit ERF3A (Homo sapiens) (UniProt Q96SW2+P15170). Nature of the assay: Inhibition of cereblon binding with GSPT1 human MDA-MB-468 cells assessed as decrease in GSPT1 degradation at 0.1 uM after 2 hrs in presence of 30 uM lenalidomide by Western blot analysis. The format is cell-based. Summed up: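 MDA-MB-231 or MDA-MB-468 cells were treated 2 h with or without 30 μM lenalidomide to block cereblon binding. GSPT1 protein level was then assessed by Western blotting.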
Protein cereblon/Eukaryotic peptide chain release factor GTP-binding subunit ERF3A (Homo sapiens), sequence (P15170 whole entry, looked up): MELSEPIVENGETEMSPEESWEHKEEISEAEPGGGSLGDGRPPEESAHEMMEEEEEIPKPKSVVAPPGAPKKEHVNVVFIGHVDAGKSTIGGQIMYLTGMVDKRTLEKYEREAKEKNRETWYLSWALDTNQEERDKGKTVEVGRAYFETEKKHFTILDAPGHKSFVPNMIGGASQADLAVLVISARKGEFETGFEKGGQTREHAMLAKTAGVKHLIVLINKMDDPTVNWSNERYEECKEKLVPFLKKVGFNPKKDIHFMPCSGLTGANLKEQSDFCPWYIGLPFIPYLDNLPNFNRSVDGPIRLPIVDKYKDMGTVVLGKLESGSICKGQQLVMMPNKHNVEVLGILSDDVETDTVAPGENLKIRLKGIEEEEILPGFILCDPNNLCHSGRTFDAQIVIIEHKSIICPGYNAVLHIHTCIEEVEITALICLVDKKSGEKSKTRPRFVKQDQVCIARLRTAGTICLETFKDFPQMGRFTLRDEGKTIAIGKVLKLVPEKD
Protein cereblon/Eukaryotic peptide chain release factor GTP-binding subunit ERF3A (Homo sapiens), sequence (Q96SW2 whole entry, looked up): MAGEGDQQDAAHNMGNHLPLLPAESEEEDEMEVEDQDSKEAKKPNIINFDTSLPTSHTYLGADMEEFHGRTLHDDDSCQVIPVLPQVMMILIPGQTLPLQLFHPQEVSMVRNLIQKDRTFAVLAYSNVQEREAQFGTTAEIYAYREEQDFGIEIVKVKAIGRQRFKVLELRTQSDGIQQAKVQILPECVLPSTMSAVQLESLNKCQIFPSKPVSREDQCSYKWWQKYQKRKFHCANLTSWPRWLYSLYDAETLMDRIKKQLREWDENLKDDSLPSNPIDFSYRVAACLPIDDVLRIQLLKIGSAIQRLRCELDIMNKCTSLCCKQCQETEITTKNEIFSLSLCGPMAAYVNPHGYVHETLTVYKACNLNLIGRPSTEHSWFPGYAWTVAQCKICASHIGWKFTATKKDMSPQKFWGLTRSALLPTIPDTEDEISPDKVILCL

The test system of the next assay is MDA-MB-468. Nature of the assay: Antiproliferative activity against human MDA-MB-468 cells transfected with CRBN siRNA LQ-021086-10-0002 assessed as cell growth inhibition after 4 days by WST-8 assay. The format is functional, cell-based. Conditions: MDA-MB-468, 96 h. Summed up:
(§3)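 MDA-MB-231 or MDA-MB-468 cells transfected for 2 days using Lipofectamine RNAiMAX with MDM2 siRNA, one of two CRBN siRNAs, or non-targeting control siRNA. Compound then added and growth read by WST-8 at 450 nm.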

Assay [8] has as its system MDA-MB-231. In words: Antiproliferative activity against human MDA-MB-231 cells transfected with CRBN siRNA LQ-021086-10-0002 assessed as cell growth inhibition after 4 days by WST-8 assay. The format is functional, cell-based. Conditions: MDA-MB-231, 72 h, in the assay text read “after 3 days” for “after 4 days”. The procedure, abridged:
as §3

Assay [9] deals with MDA-MB-231. Nature of the assay: Antiproliferative activity against human MDA-MB-231 cells transfected with CRBN siRNA LQ-021086-11-0002 assessed as cell growth inhibition after 4 days by WST-8 assay. The format is functional, cell-based. Conditions: MDA-MB-231, 96 h. The procedure, abridged: as §3

Activity calls are given as the source filed them. The rule behind the calls is not given here.

The IC50 is the concentration that gives 50% inhibition.

T2 sequence (P15170 whole entry, looked up): as the sequence (P15170 whole entry, looked up) above
T2 sequence (Q13619 whole entry, looked up): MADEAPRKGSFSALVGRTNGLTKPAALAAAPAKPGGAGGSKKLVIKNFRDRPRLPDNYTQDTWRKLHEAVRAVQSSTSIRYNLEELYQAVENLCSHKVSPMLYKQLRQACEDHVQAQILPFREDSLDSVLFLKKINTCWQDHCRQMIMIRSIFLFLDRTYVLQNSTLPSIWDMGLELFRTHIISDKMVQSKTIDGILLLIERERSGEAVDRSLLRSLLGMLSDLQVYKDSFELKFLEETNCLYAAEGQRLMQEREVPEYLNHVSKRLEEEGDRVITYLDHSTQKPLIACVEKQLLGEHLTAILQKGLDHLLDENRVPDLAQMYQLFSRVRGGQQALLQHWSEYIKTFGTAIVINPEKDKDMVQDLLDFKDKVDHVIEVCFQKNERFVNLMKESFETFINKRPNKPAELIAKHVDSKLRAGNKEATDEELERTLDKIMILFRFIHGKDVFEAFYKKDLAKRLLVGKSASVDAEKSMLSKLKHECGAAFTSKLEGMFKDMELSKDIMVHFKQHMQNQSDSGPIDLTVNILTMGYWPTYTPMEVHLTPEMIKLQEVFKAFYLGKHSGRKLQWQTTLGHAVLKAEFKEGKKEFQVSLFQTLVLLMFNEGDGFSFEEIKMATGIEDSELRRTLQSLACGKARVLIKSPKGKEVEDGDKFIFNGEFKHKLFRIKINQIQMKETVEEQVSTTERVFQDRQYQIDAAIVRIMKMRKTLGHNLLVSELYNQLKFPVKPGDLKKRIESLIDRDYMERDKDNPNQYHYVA
T2 sequence (Q16531 whole entry, looked up): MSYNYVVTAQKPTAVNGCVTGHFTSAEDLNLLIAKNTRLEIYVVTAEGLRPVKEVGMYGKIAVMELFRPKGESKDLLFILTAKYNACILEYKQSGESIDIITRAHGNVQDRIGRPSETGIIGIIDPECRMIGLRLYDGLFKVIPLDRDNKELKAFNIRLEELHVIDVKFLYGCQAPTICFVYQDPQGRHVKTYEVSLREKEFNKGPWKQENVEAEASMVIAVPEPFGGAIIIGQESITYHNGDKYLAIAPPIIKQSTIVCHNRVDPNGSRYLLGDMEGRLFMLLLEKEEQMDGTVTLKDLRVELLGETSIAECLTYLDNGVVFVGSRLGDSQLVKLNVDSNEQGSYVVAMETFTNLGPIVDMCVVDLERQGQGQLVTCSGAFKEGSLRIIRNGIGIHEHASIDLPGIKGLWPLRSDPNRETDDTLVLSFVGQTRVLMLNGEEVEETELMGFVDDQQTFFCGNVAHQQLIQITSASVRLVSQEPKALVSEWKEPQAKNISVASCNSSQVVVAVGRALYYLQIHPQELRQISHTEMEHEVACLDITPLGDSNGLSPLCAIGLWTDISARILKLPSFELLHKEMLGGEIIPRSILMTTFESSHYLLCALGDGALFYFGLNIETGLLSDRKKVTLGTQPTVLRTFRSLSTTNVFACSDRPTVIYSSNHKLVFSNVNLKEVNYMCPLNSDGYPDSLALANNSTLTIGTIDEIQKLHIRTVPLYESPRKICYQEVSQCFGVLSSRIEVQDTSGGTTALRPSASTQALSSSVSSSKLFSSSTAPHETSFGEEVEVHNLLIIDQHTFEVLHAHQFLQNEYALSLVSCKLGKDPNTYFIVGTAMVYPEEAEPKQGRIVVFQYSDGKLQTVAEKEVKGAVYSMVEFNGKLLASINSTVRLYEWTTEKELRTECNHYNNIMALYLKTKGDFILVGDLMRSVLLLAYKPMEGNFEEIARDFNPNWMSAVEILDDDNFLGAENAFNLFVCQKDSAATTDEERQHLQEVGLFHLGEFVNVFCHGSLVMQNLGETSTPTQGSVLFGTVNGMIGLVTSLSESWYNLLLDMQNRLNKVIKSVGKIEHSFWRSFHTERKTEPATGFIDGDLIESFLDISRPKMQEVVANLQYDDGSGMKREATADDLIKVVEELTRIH
T2 sequence (Q96SW2 whole entry, looked up): as the sequence (Q96SW2 whole entry, looked up) above
T1 sequence (P15170 whole entry): as the sequence (P15170 whole entry, looked up) above

As for `O=C1CCC(N2Cc3c(CCCCCNC(=O)[C@@H]4NC5(CCCCC5)[C@@]5(C(=O)Nc6cc(Cl)ccc65)[C@H]4c4cccc(Cl)c4F)cccc3C2=O)C(=O)N1` (some centres not stated), the outcome in assay [1], in assay [2] and in [5] was inactive. Moreover, the IC50 is 7.9 nM in the assay with MV4-11; 2.3 nM with RS4-11; above 1000 nM in the assay with MDA-MB-468; above 3000 nM in the assay with MDA-MB-231 [8]; above 3000 nM in the assay on MDA-MB-231 [9]. Besides, the Activity entry in assay [3] is “Dose-dependent effect”. Further, the values for the fold change in assay [4] and in assay [6] were 5.3 and 3.7, respectively. For the same compound, the inhibition result in [7] is “Active”.
